ChEMBL document CHEMBL2396589, “Remarkable antioxidant properties of a series of hydroxy-3-arylcoumarins” (Bioorg Med Chem, 2013)

Columns and labels:
[1] = Antioxidant activity assessed as superoxide radical scavenging activity at 30 uM by cyclic voltammetric analysis; assay type: functional
Outline: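 Cyclic voltammetry was run at room temperature with a three-electrode cell in DMSO, with compound at 30 µM final. Scavenging (%) was calculated as [(Ipc blank − Ipc aox)/Ipc blank] × 100 from the cathodic peak current without and with compound. Three replicates; significance was set at p < 0.05.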

[2] = Antioxidant activity assessed as hydroxyl radical scavenging activity at 4 mM after 5 mins by ESR spectrometric analysis; assay type: functional
Outline: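 Hydroxyl radicals came from a non-catalytic Fenton-type system: DMF, NaOH (3 mM), DMPO spin trap (30 mM final) and 30% H2O2, with compound at 4 mM final. The DMPO-OH adduct was read by X-band ESR (9.7 GHz) at room temperature 5 min after mixing. A control without antioxidant was included. Values are given as % scavenging.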

[3] = Antioxidant activity assessed as inhibition of AAPH-induced peroxyl radical formation at 0.3 to 2 uM preincubated for 15 mins followed by AAPH addition measured every 1 min for 120 mins by ORAC-FL assay relative to trolox; assay type: functional
Outline: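 Fluorescein (70 nM final) and compound (0.3–2 µM, in methanol) were mixed in 75 mM sodium phosphate pH 7.4 and pre-incubated 15 min at 37 °C. AAPH (18 mM final) was then added. Fluorescence (ex 485, em 528 nm) was read every minute for 120 min. Net AUC was taken after subtracting a methanol blank and expressed relative to trolox. Triplicates, at least three independent assays.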

[4] = test system: Radical scavenging activity; experiment: Antioxidant activity assessed as DPPH radical scavenging activity at 1 mM after 5 mins by ESR spectrometric analysis; assay type: functional
Outline: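 Reaction mixtures held DPPH and test compound, each at 1.0 mM, both made up in acetonitrile. A control lacked compound. ESR signal was recorded 5 min after mixing at 9.81 GHz with 20 mW microwave power, 0.95 G modulation amplitude and 59 db receiver gain. Values are given as % DPPH scavenging.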

[5] = Antioxidant activity assessed as inhibition of AAPH-induced peroxyl radical formation by ORAC-FL assay relative to trolox; assay type: functional
Outline: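 Peroxyl scavenging in 75 mM sodium phosphate buffer pH 7.4 with fluorescein (70 nM final), using test compounds in methanol from 0.3 to 2 units. The mix was pre-incubated 15 min at 37 °C, then AAPH (18 mM final) was added. Fluorescence (ex 485, em 528 nm) was read every 1 min for 120 min. Net AUC was taken against a methanol blank and expressed relative to trolox standards. Triplicates, ≥3 independent runs.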

[6] = test system: Radical scavenging activity; experiment: Antioxidant activity assessed as DPPH radical scavenging activity measured at 5 mins by ESR spectrometric analysis

Structure (SMILES) | Activity [1] [%] | Activity [2] [%] | fold change (FC) [3] | Activity [4] [%] | fold change (FC) [5] | Activity [6] [%]
Cc1cccc2cc(-c3cc(O)cc(O)c3)c(=O)oc12 | 22.6 | 75 | 5.5 | 11.2 | – | –
Cc1ccc2oc(=O)c(-c3ccccc3O)cc2c1 | 25 | 100 | 8.4 | 10.6 | – | –
O=c1oc2c(O)cccc2cc1-c1ccc(O)cc1 | 71.5 | 100 | 13.5 | 65.9 | – | –
Cc1cccc2cc(-c3cc(O)c(O)c(O)c3)c(=O)oc12 | 76.5 | 100 | 5.3 | 100 | – | –
Cc1ccc2oc(=O)c(-c3cccc(O)c3)cc2c1 | 17.5 | 5.2 | 6.7 | 3.4 | – | –
Cc1ccc2oc(=O)c(-c3ccc(O)cc3)cc2c1 | 17.4 | 100 | 6.1 | 27.7 | – | –
O=c1c(O)c(-c2ccc(O)c(O)c2)oc2cc(O)cc(O)c12 | – | – | – | – | 7.28 | 20
Cc1ccc(-c2cc3cccc(O)c3oc2=O)cc1 | 17.4 | 16 | 6.3 | 28.6 | – | –
Cc1cccc2cc(-c3ccc(O)c(O)c3)c(=O)oc12 | 77.3 | 100 | 5.7 | 66.7 | – | –
Oc1cc(O)c2c(c1)OC(c1ccc(O)c(O)c1)C(O)C2 (stereo not given) | – | – | – | – | 6.76 | 44.5
Cc1ccc2oc(=O)c(-c3ccc(O)c(O)c3)cc2c1 | 28.9 | 6.05 | 5.3 | 28.3 | – | –
